Source: PubChem BioAssay (Johns Hopkins Ion Channel Center)
hERG protect = hERG rescue from dofetilide block, primary screen, cell-based, CHO-hERG, FluxOR thallium flux, dofetilide IC70. 0.51% of 310,000 active. Voltage-gated inwardly rectifying potassium channel KCNH2 (Homo sapiens), Q12809. dofetilide IC70 present. activation (rescue from dofetilide block), less the hit threshold, % at 10 µM;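 active = activation above the mean of controls blocked by dofetilide plus 5 SD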;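 also: thallium influx through hERG after potassium depolarization seen as dye fluorescence rise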
KCNQ1 act = potentiators or activators of KCNQ1 channel, primary screen, cell-based, thallium flux, high-throughput; Potassium voltage-gated channel subfamily KQT member 1 (Homo sapiens), P51787; CHO-K1 KCNQ1, thallium flux FluxOR fluorescence; active compounds read high; B-score at 10 µM; 0.35% of 310,000 active;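 active = fluorescence ratio B-score, a plate-corrected score, at least three library SD, with initial intensity B-score within 5 SD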
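Schedule – 37 °C overnight plating, 90-min dark dye load, 20-min compound pretreatment · System – stable KCNQ1 CHO-K1 line · Probe or stimulus – thallium- and potassium-containing depolarizing buffer · Measured by – kinetic FluxOR fluorescence, 10 s baseline plus 110 s post-stimulus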
KCNK3 block = human KCNK3 channel inhibitors, primary screen, CHO cells, FluxOR thallium flux, B-score; Potassium channel subfamily K member 3 (Homo sapiens), O14649; FluxOR fluorescence; active compounds read low; B-score at 10 µM; 0.84% of 340,000 active; AID 602410, 2012;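 active = B-score under library mean minus 4 SD, starting fluorescence ratio at most library mean plus 5 SD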;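 also: more negative B-score means stronger inhibition of thallium flux through KCNK3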
Kir21 block = inhibitors of mouse Kir2.1 inward-rectifier potassium channel | Inward rectifier potassium channel 2 (Mus musculus), P35561 | HEK293-Kir2.1, FluxOR thallium flux fluorescence; active compounds read low | B-score at 10 µM | 0.85% of 310,000 active | AID 1672, 2009;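 active = fluorescence ratio B-score at or below minus 3 SD of library scores, with starting-brightness B-score within 2 SD, cut at about -4.2 in these data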;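 also: channel flux triggered by added potassium and thallium sulfate stimulus; B-score of peak minus minimum fluorescence over baseline after thallium stimulus; more negative B-score means stronger Kir2.1 block with less thallium influx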
Target sequence (P35561 whole entry, looked up): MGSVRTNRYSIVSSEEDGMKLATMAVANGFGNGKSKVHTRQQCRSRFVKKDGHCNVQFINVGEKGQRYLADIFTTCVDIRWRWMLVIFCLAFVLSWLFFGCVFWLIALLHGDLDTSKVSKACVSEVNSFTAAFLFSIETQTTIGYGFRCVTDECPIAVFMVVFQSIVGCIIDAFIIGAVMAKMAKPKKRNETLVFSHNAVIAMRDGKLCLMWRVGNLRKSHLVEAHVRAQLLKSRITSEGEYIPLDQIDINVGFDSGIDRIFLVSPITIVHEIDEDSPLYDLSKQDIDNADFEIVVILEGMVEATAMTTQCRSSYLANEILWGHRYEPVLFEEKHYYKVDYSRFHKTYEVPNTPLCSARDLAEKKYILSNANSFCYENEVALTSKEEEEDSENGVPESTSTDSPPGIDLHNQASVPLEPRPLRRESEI
KCNK9 block = KCNK9 potassium channel inhibitors, primary screen, HEK293 cells, thallium flux | AID 488922, 2010 | 1.2% of 310,000 active | FluxOR thallium flux fluorescence; active compounds read low | B-score at 10 µM;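 active = ratio B-score over 3 SD below the library mean, with starting fluorescence within 5 SD of its mean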;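 also: negative B-score means less thallium flux so channel inhibition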
KCNQ1 inh = inhibitors of human KCNQ1 channel, primary screen, cell-based, thallium flux, high-throughput | Potassium voltage-gated channel subfamily KQT member 1 (Homo sapiens), P51787 | CHO-K1 KCNQ1, FluxOR thallium flux fluorescence; active compounds read high | B-score at 10 µM | 1.3% of 310,000 active | AID 2642, 2010;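 active = compounds whose thallium flux B-score, printed positive for inhibition, exceeds three library SD while starting fluorescence stays within three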;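 also: channel opened by potassium depolarization with thallium stimulus after 20 min compound exposure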
KCNQ1 inh valid = KCNQ1 potassium channel inhibitors, confirmation, cell-based, Tl flux, duplicate. KCNQ1 cell line, FluxOR thallium flux fluorescence. shares compounds with KCNQ1 inh. AID 588353, 2011. inhibition, % at 10 µM. 93% of 1,600 active;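 active = primary screen active, with duplicate mean exceeding buffer control mean plus 3 SD of buffer wells, cut at about 28% in these data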
CHO KCNQ1 ctr = thallium flux effects in parental CHO cells, counter-screen for KCNQ1 inhibitor project, cell-based, Tl flux. fluorescence ratio (Tl flux) at 10 µM. parental CHO-K1, FluxOR thallium flux fluorescence ratio; active compounds read low; zero means no signal rise above baseline. 21% of 1,600 active. shares compounds with KCNQ1 inh;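 active = mean of duplicate thallium-flux fluorescence ratios in parental host cells more than 5 SD below the buffer control mean, cut at about 0.38 in these data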;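 also: ratio is peak minus minimum fluorescence divided by baseline fluorescence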
KCNQ1 APC inh = KCNQ1 channel inhibitors, confirmation, orthogonal assay, cell-based, automated electrophysiology. 20% of 490 active. KCNQ1-CHO cells, automated patch clamp current. calls only at 10 µM. AID 624120, 2012. shares compounds with KCNQ1 inh;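 active = KCNQ1 current drop exceeding 3 SD of negative control wells, seen in both duplicate runs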;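 also: steady state current during a 2 s step from -80 to +40 mV; negative values mean current inhibition and positive values mean potentiation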
KCNQ2 inh = KCNQ2 channel inhibition, selectivity assay for KCNQ1 inhibitor project, cell-based | shares compounds with KCNQ1 inh | KCNQ2 cells, FluxOR thallium flux fluorescence | inhibition, % at 10 µM | 71% of 1,600 active | AID 651746, 2012;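 active = mean percent inhibition of the KCNQ2 thallium signal more than 5 SD above the buffer-only control wells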;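 also: KCNQ2 expressed in CHO cells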
KCNQ1 KCNE1 spec = KCNQ1/KCNE1 channel inhibition, selectivity assay for KCNQ1 inhibitor project, CHO-K1 cells, thallium flux, FluxOR; FluxOR thallium flux fluorescence; 77% of 1,600 active; shares compounds with KCNQ1 inh; inhibition, % at 10 µM; AID 652147, 2013;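 active = mean percent inhibition of duplicate wells above the buffer-only control mean plus 3 SD of those controls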
Numbers stand for hits; – = inactive; · = no result shown; + = active, no number. This is a sample that favours compounds with a hit; in the whole collection about 3.7% have one here.

SMILES	hERG protect	KCNQ1 act	KCNK3 block	Kir21 block	KCNK9 block	KCNQ1 inh	KCNQ1 inh valid	CHO KCNQ1 ctr	KCNQ2 inh	KCNQ1 KCNE1 spec	others
COC(=O)c1ccc2c(=O)n(-c3ccccc3)c(SCN3C(=O)c4ccccc4C3=O)nc2c1	–	–	–	–	–	6	87	–	–	66%
FC(F)(F)c1cc(-c2ccco2)nc(N2CCN(Cc3ccccc3)CC2)n1	–	–	–	–	–	8	82	–	75%	106%
Cc1ccc(NC(=S)NCCSc2ccc(Cl)cc2)c(C)c1	–	–	–	–	–	–	·	·	·	·
Cc1c(C)n(C(=O)CSc2nc3ccccc3[nH]2)c2ccccc12	–	–	–	–	–	7	139	–	124%	190%	KCNQ1 APC inh=–
COc1ccc(-c2nc(N3CCCCCC3)sc2C(=O)c2ccccc2)cc1	–	–	–	–	–	7	56	–	105%	86%
Cc1ccc(C(C)C)c(OCC(=O)NN=C2CCCC(=O)C2)c1	·	·	–	·	·	·	·	·	·	·
Cc1ccc2cc(CN(Cc3ccc(F)cc3)Cc3nnnn3C3CCCC3)c(=O)[nH]c2c1	–	–	–	–	–	–	·	·	·	·
CC(C)(C)C(=O)Cn1c(=N)n(Cc2ccccc2)c2ccccc21	–	–	–	–	–	7	86	–	114%	90%
COc1cc(OC)c(OC)cc1CN1CCCC(C(=O)c2ccc3c(c2)OCO3)C1 (configuration not stated)	–	–	–	–	–	–	·	·	·	·
CCOC(=O)[C@H]1[C@H]2COc3ccc(Br)cc3[C@@H]2N2C(=O)c3cc(F)c(F)cc3NC(=O)[C@@]12C	·	·	–	·	·	·	·	·	·	·
Cc1ccc(NC(=O)NNC(=O)c2cc3ccccc3cc2O)c(C)c1	–	–	–	–	–	–	·	·	·	·
N#Cc1ccccc1OCC(=O)OCCCOC(=O)COc1ccccc1C#N	–	–	–	–	–	–	·	·	·	·
Cc1cccc2[nH]c3c(N4CC=C(c5ccc(F)cc5)CC4)ncnc3c12	–	–	–	–	–	14	162	0.33	134%	+
C=CCn1c(=N)n(CC(=O)c2ccc(Br)cc2)c2ccccc21	–	–	–	–	–	–	·	·	·	·
Cc1csc2c(N3CCN(C(=O)Nc4ccc(Cl)c(Cl)c4)CC3)ncnc12	–	–	–	–	–	11	160	0.36	90%	+
COc1ccc(CC(=O)Nc2nc(-c3cc(OC)ccc3OC)cs2)cc1	–	–	–	–	–	–	·	·	·	·
NCC12CC3CC(C1)CC(c1ccc(Br)cc1)(C3)C2	–	–	–	-9.5	–	6	66	–	–	124%
Cc1ccc(S(=O)(=O)N(Cc2ccccc2)Cc2ccco2)cc1	–	–	–	-5	–	7	96	–	93%	40%	KCNQ1 APC inh=–
O=C(COC(=O)c1ccco1)Nc1ccc(N2CCOCC2)cc1	·	·	–	·	·	·	·	·	·	·
Cc1ccc(C)c(NS(=O)(=O)c2cc3c4c(c2)CC(=O)N4CCC3)c1	–	–	–	–	–	–	·	·	·	·
CC(=O)Nc1ccc(NC(=O)Nc2ccc3c(c2)N(C)C(=O)CS3)cc1	–	–	–	–	–	–	·	·	·	·
N/C(=N\S(=O)(=O)c1cc(C(F)(F)F)cc(C(F)(F)F)c1)c1ccc(Cl)cc1	–	–	–	–	–	7	–	–	–	–
CSc1nc(Cl)c(Cc2ccc(OCC(C)C)cc2)c(N2CCOCC2)n1	–	–	–	–	–	8	110	–	103%	136%	KCNQ1 APC inh=–
CCSc1nnc(NC(=O)NC(CC)(C(F)(F)F)C(F)(F)F)s1	–	–	–	–	–	7	57.0	–	–	91.0%
CCN(CC)S(=O)(=O)c1cc(C)ccc1NC(=S)Nc1cccnc1	–	–	–	–	–	10	68	–	61%	48%
SMILES	hERG protect	KCNQ1 act	KCNK3 block	Kir21 block	KCNK9 block	KCNQ1 inh	KCNQ1 inh valid	CHO KCNQ1 ctr	KCNQ2 inh	KCNQ1 KCNE1 spec	others
O=c1c2ccccc2[nH]c(=S)n1Cc1ccccc1	–	–	–	–	–	–	·	·	·	·
CCCCOc1ccc(Cc2c(Cl)nc(SC)nc2N2CCOCC2)cc1	–	–	–	–	–	7	63	–	102%	68%
Cc1cc(NC2CCCCC2)nc2ccccc12	–	–	–	–	–	6	58	–	59%	49%
Cc1ccc(S(=O)(=O)NCC(=O)NC2CC2)cc1	–	–	–	–	–	–	·	·	·	·
S=C(NCc1ccco1)Nc1ccc(Cl)c(Cl)c1	–	–	–	–	–	8	42	–	–	52%
O=C(NCCOc1ccc(F)cc1)c1ccccc1SCc1ccccc1	–	–	–	–	–	7	102	–	106%	169%	KCNQ1 APC inh=+
Cc1c(C(=O)NCCn2ccc3ccccc32)cccc1[N+](=O)[O-]	–	–	–	–	–	–	·	·	·	·
CC(C)=CCC/C(C)=C/CC/C(C)=C/COc1ccc2ccc(=O)oc2c1	·	·	–	·	·	·	·	·	·	·
COc1ccc(-c2nnc(SCC(=O)c3ccc(C)o3)o2)cc1	–	–	–	–	–	–	·	·	·	·
Cc1ccc2nc(NCCO)nc(-c3ccccc3)c2c1	–	–	–	–	–	–	·	·	·	·
COc1ccccc1N1CCN(C(=O)c2ccc3c(=O)n(Cc4ccc5c(c4)OCO5)c(=O)[nH]c3c2)CC1	–	–	–	–	–	–	·	·	·	·
c1ccc(Nc2nc(NCC3CCCO3)c3ccccc3n2)cc1 (configuration not stated)	–	–	-10.3	-15.3	–	12	128.5	–	116.3%	150.0%	KCNQ1 APC inh=+
CC(C)(C)N=Cc1c(O)ccc2oc3c(c12)CCCC3	–	–	–	–	-7.9	9	–	–	60%	–
